Screening results deposited in PubChem BioAssay by several laboratories.
proKLK7 act = proKLK7 zymogen activators, primary screen, biochemical, fluorescence intensity; Kallikrein-7 (Homo sapiens), P49862; activation, % at 7 µM; purified proKLK7, EDANS-DABCYL substrate fluorescence; 100% is mature enzyme control, 0% vehicle; 0.9% of 370,000 active;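 active = activation above the mean of all tested compounds plus 3 SD, computed per campaign excluding outliers beyond control limits, cut at about 13% in these data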
AI-2 QS modul = Vibrio harveyi AI-2 quorum sensing modulators, primary screen, JMH597 strain, luminescence/OD600 ratio; Vibrio harveyi JMH597 AI-2 luminescence/OD600 ratio, 9 h; stronger effect = lower value; strain lacks LuxN and CqsS sensors; 0 = neutral-control median; activity change, % at 7.5 µM; 0.4% of 300,000 active; in the data active = activity change below about -75%, passing the limit was not always enough; inconclusive = no clear call, values can overlap the other calls;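 also: luminescence divided by OD600 gain over 9 h not by final OD600 alone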
Runt-CBFb FRET = inhibitors of RUNX1 Runt–CBFb binding, primary screen, biochemical, FRET, Cerulean-Runt, Venus-CBFb, uHTS; Runt-related transcription factor 1 (Homo sapiens) + Core-binding factor subunit beta …; Cerulean-Runt/Venus-CBFb FRET ratio 530/480, 1 h; inhibition, % at 20 µM; 0.46% of 220,000 active;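 active = inhibition over about 50% at 20 µM in the single-dose screen, limit read from the data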;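 also: 0% = DMSO wells and 100% = excess unlabeled CBFb competitor control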
Target sequence (Q01196 whole entry, looked up): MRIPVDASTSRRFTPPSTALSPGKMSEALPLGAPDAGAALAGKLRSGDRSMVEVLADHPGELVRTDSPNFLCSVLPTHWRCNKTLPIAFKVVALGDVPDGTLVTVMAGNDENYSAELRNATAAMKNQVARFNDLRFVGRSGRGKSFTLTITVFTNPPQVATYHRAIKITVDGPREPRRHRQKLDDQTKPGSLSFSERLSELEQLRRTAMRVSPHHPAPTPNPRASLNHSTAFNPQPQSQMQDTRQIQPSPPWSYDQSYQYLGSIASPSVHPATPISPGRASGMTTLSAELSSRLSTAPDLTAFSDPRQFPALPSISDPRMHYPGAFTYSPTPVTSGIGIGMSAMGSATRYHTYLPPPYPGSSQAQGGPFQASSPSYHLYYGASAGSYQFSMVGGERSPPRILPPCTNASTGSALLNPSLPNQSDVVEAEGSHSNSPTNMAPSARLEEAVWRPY
Target sequence (Q13951 whole entry, looked up): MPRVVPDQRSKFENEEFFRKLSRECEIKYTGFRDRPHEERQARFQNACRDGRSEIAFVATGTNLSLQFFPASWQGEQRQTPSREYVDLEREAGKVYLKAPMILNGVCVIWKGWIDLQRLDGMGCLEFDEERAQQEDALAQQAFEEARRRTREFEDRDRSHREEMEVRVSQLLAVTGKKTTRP
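Reagent – Venus-CBFb binding partner, 100 nM · Assay system – Cerulean-tagged RUNX1 Runt domain (FRET donor) fusion protein · Input – 100 nM per protein · Incubation – two 1 h room-temperature incubations shielded from light · Measured by – FRET fluorescence · Medium – Tris buffer pH 7.5 with salts and BSA · Benchmarks – unlabeled CBFb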
Runt-SMMHC FRET = inhibitors of RUNX1 Runt–CBFb-SMMHC binding, primary screen, biochemical, FRET, Cerulean-Runt, Venus-CBFb-SMMHC, uHTS | Cerulean-Runt/Venus-CBFb-SMMHC FRET ratio 530/480, 1 h | inhibition, % at 20 µM | 0.74% of 220,000 active | AID 1434, 2008;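 active = mean inhibition across duplicate retests at 20 µM reaching about 50%, limit read from the data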;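 also: 0% = DMSO wells and 100% = wells with excess untagged CBFb-SMMHC; inhibitors lower the FRET ratio by blocking Runt binding to CBFb-SMMHC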
RanGTP-Impb inh = inhibitors of RanGTP-importin-beta interaction, primary screen, biochemical, FRET, CFP-Ran, YFP-importin-beta, homogeneous | cell-free CFP-Ran/YFP-importin-beta FRET ratio | inhibition, % (test concentration not listed) | Ran GTPase (GTP-bound) - importin-beta complex | 1.1% of 300,000 active;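 active = more than half of the replicate wells show a fall in the fluorescence ratio signal beyond about 16%, limit read from the data, passing the limit was not always enough; inconclusive = exactly half of the replicate wells pass the set limit; inactive = fewer than half of replicates pass the limit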;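 also: 0% = DMSO wells and 100% = Ran loaded with GDP instead of GTP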
Wee1 stabilizer = Wee1 degradation inhibitors, primary screen, cell-based, HeLa, Wee1K328M-luciferase, luminescence; Wee1-like protein kinase (Homo sapiens), P30291; HeLa Luc-Wee1K328M stability; 100% = proteasome inhibitor MG132 effect; reporter increase, % at 5 µM; 1.2% of 220,000 active;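 active = activation above the mean of all tested compounds plus 3 SD, set per screening run, cut at about 8.8% in these data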;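 also: cells exposed to compound for 20 h before luminescence read; 0% = DMSO alone and 100% = MG132 at 30 µM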
RUNX1 CBFb TR = inhibitors of RUNX1 Runt–CBFb binding, biochemical, TR-FRET. shares compounds with Runt-CBFb FRET. TR-FRET RUNX1 Runt domain-CBFb binding. inhibition, % at 20 µM. 20% of 480 active. AID 1502, 2009; in the data active = inhibition above about 40%
* hit, by the source's call; i = inactive; ? = inconclusive; . = no result shown. Only some compounds are listed: those with a hit (about 2.9% of all), similar ones and a draw of the others.

SMILES	proKLK7 act	AI-2 QS modul	Runt-CBFb FRET	Runt-SMMHC FRET	RanGTP-Impb inh	Wee1 stabilizer	RUNX1 CBFb TR
COc1ccc(CC(=O)NCC2CCCN(Cc3ccc(F)cc3F)C2)cc1 (configuration not stated)	0.3	12.3	.	.	2.0	.	.
C=CCSc1nc(N2CCOCC2)c2c(c1C#N)CC(C)(C)N(C)C2	1.4	5.8	16.0	12.3	?	6.2	.
COCC(C)NC(=O)c1nn(Cc2ccccc2)c(=O)c2ccccc12 (configuration not stated)	-0.3	31.3	.	.	0.8	.	.
O=C(Cn1c(=O)oc2ccccc21)Nc1n[nH]c(=S)s1	0.1	19.8	54.5*	22.2	0.4	-0.2	63.0*
COC(=O)c1cc(C(=O)c2cc(Cl)ccc2O)coc1=N	-0.2	21.4	5.9	10.0	-2.6	4.2	.
COc1ccc(-c2coc3cc(O)ccc3c2=O)cc1OC	-15.5	24.6	0.1	-50.2	3.7	-1.8	.
CC(C)(C)c1ccc(-c2nnc(SCC(=O)Nc3cccc4ccccc34)n2Cc2ccco2)cc1	0.3	.	.	.	.	.	.
O=c1[nH]c2ccccc2c(O)c1O	-16.6	99.8	59.3*	57.4*	1.4	1.3	39.4
CN1CCc2cccc3c2[C@H]1Cc1ccc(O)c(O)c1-3	-37.6	11.2	73.3*	.	3.2	0.9	36.1
COc1ccc(-c2nc(=S)[nH][nH]2)cc1OC	-1.0	20.2	51.4*	31.0	1.0	-3.2	-39.0
CCOC(=O)C1=C(O)C(=O)N(Cc2ccccc2)CC1	-0.4	16.3	-2.1	-104.8	-3.9	4.7	.
CCc1ccc(N2C(=O)C(Cl)=C(N3CCOCC3)C2=O)cc1	0.3	12.7	68.5*	70.5	-2.2	0.8	11.6
Cc1ccccc1C(=O)c1ccc2c(c1)n(C)c(=O)n2C	-0.2	-6.5	18.9	-5.6	0.0	-2.8	.
O=C(O[C@@H]1OC2COC(=O)c3cc(O)c(O)c(O)c3-c3c(cc(O)c(O)c3O)C(=O)O[C@@H]([C@H]1O)[C@@H]2O)c1cc(O)c(O)c(O)c1	.	17.1	56.6*	41.7	5.5	9.7*	66.7*
COc1cc(-c2noc(C3CCCN(C(=O)c4ccccc4)C3)n2)cc(OC)c1OC (configuration not stated)	-0.2	0.4	.	.	0.7	.	.
CC(C)(C)c1cc(C(=S)N2CCN(CCO)CC2)cc(C(C)(C)C)c1O	0.3	1.4	51.8*	47.1	?	-1.8	9.4
Cc1ccc(-c2nc3ccccc3[nH]2)s1	-1.9	13.9	-0.1	-15.0	-10.1	2.5	.
COc1cc(-c2nc3ccccc3s2)ccc1O	-22.3	0.7	78.7*	154.3*	0.3	1.7	34.1
COC(=O)[C@]12C[C@H](CC(=O)NCCCCc3ccccc3)C(=O)N(Cc3ccccc3)C1=C[C@H](C(C)C)O[C@@H]2C1CC1	1.1	.	.	.	.	.	.
Cc1cccc2cc(C(c3nnnn3Cc3ccccc3)N3CCN(c4ccccc4)CC3)c(=O)[nH]c12 (configuration not stated)	-0.2	9.7	51.2*	-0.7	6.0	-0.9	i
CCn1c(O)c(/C=N/NC(=O)c2ccncc2)c(=O)n(CC)c1=S	-1.6	6.6	58.8*	63.2*	2.3	0.0	-26.4
CCC(=O)NC(Nc1sc2c(c1C(=O)OC)CCCC2)(C(F)(F)F)C(F)(F)F	0.3	15.9	.	1.6	1.5	-1.0	.
CCCCCCCCCCCCCC(=O)NO	0.3	.	.	.	.	.	.
C#CC(=O)CC1(CN(Cc2ccccc2)C(=O)OC(C)(C)C)CCCCC1	0.0	.	.	.	.	.	.
COc1ccc(CC(=O)Nc2ccc(-c3cn4ccccc4n3)cc2)cc1	-4.8	-9.7	1.5	-2.2	-4.5	0.1	.
SMILES	proKLK7 act	AI-2 QS modul	Runt-CBFb FRET	Runt-SMMHC FRET	RanGTP-Impb inh	Wee1 stabilizer	RUNX1 CBFb TR
O=C1CCCC2=C1C(c1ccc(O)c(O)c1)c1c(ccc3ncccc13)N2 (configuration not stated)	-0.2	21.3	51.1*	40.7	5.5	-2.8	44.1*
CCOc1cc(-c2nc3ccccc3s2)ccc1O	-18.7	14.2	54.9*	116.7*	2.9	0.3	38.2
CNC(=O)CCCc1nc(-c2ccccc2Cl)no1	-0.2	28.9	0.9	4.0	9.7	0.0	.
COc1cc(C)c(-c2[nH]ncc2-c2csc(C)n2)c(O)c1	-0.4	9.9	3.5	2.7	2.2	2.4	.
COCCNC(=O)c1c(N)n(-c2cccc(C)c2)c2nc3ccccc3nc12	-89.7	1.3	60.4*	78.8*	97.4*	-1.1	24.7
CC(=O)Nc1cc(C(=O)N2CCc3ccccc3C2)ccc1Sc1ccc(F)cc1	0.8	9.5	-3.6	3.8	3.0	3.5	.
Cc1ccn(-c2cc(O)c(-n3ccc(C)n3)cc2O)n1	-0.1	22.8	64.1*	25.3	7.6	6.2	37.1
COCCNC(=S)Nc1ccc(N2CCCCC2)cc1	-0.1	-15.0	9.1	4.3	1.2	-0.4	.
COC(=O)c1ccc(COc2ccccc2/C=C(\C#N)C(=O)Nc2c(C)cccc2C)cc1	0.2	13.7	0.4	1.4	-1.7	-0.1	.
Cc1cccc(-c2noc(CN(C)C(=O)c3ccco3)n2)c1	0.0	17.3	.	.	-1.3	.	.
OCCN1CCN(C(=S)c2ccc(Cl)cc2)CC1	0.7	13.9	53.1*	39.5	5.5	-1.4	11.1
COc1ccc(-n2c(N)c(C(=O)NCc3ccco3)c3nc4ccccc4nc32)cc1	-4.4	16.2	50.7*	120.0*	37.4*	-0.9	21.3
Cc1ccc(C)c(C(=O)CCC(=O)N2CCN(c3ncccn3)CC2)c1	0.2	8.4	.	.	-12.9	.	.
Cc1cccc(N2C(=O)C(Cl)=C(N3CCOCC3)C2=O)c1	0.1	20.4	51.4*	42.5	2.8	-0.4	17.7
CNS(=O)(=O)c1ccc2nc(NC(=O)c3ccc(N4C(=O)CCC4=O)cc3)sc2c1	0.2	22.7	55.1*	59.8	1.2	0.6	11.9
O=C1CCNc2ccc(-c3ccccc3)cc21	-0.4	29.8	60.4*	-145.5	-9.5	3.8	42.5*
